Bioassay records as filed in PubChem.
V-ATPase pH = regulators of yeast V-ATPase proton pumping, primary screen, pHLuorin cytosolic pH fluorescence. S. cerevisiae. response, % at 10 µM. actives 0.37% (n = 350,000); in the data active = response mostly above about 7.3%, no sharp cut-off; inactive = mostly below about 5.4%; note: actives read high
NR2E3 ag-1 = NR2E3 agonists in two-hybrid cells, primary screen, cell-based, luminescence, CHO-S, Gal4-NCOR/VP16-NR2E3; luciferase; actives 0.35% (n = 360,000); inhibition of corepressor binding, % at 3.98 µM;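 active = inhibition above the mean of all tested compounds plus 3 SD, cut at about 70% in these data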;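 note: 0% = DMSO with NR2E3 transfected cells and 100% = cells lacking NR2E3 construct; higher means lower luciferase signal from less NR2E3 corepressor binding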
Target sequence (Q9Y5X4 whole entry, looked up, the tested form may be a part): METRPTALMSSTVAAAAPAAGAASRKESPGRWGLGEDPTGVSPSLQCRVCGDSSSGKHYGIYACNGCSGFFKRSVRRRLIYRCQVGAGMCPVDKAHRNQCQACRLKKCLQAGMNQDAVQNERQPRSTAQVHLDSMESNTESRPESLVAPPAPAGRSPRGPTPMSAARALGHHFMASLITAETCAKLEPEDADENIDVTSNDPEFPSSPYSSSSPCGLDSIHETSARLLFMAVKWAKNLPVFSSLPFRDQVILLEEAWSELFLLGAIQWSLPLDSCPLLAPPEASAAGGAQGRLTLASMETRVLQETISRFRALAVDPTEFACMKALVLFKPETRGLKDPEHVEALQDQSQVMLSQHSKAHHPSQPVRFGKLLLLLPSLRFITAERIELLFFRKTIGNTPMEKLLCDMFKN
GAA850 FXN act = FXN promoter activators, primary screen, cell-based, luciferase luminescence, HEK293 lucGAA850 | HEK293 lucGAA850 FXN promoter luciferase reporter, 24 h; percent of 10 µM SAHA response | activation, % at 6 µM | actives 0.56% (n = 360,000) | AID 540364, 2011;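 active = activation above the average of all compounds screened plus 3 SD, cutoff fixed separately per campaign, cut at about 7.5% in these data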;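 note: 0% = DMSO wells and 100% = 10 µM SAHA wells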
NR2E3 ag-2 = inhibitors of NR2E3-RetCOR corepressor binding, primary screen, NR2E3 agonist project, biochemical, TR-FRET, GST-NR2E3, biotin-RetCOR; Photoreceptor-specific nuclear receptor (Homo sapiens), Q9Y5X4; actives 0.12% (n = 320,000); inhibition of corepressor binding, % at 4.78 µM; 1536-well; AID 2300, 2010;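 active = percent inhibition above the cutoff of mean plus 3 SD of all tested compounds, set per screening campaign, cut at about 20% in these data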;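 note: 0% = DMSO wells and 100% = biotin wells as full block of FRET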
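Format: 1536-well format; test system: GST-NR2E3 and biotin-RetCOR proteins; read-out basis: percent inhibition of TR-FRET ratio; timing: 5 h incubation at 4 °C; detection: time-resolved FRET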
GalR3 antag = GalR3 antagonists in HEK293 cells, primary screen, cell-based, fluorescence readout. inhibition, % at 3 µM. AID 651719, 2012. actives 0.44% (n = 360,000). HEK293 GalR3-CNG cAMP membrane potential fluorescence; galR3 body fused to GalR1 C-terminus. Galanin receptor type 3 (Homo sapiens), O60755;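 active = inhibition above the screen-wide average plus 3 SD, cut at about 13% in these data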;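 note: forskolin and galanin both at EC90 stimulate the cells; cAMP rise reported by CNG channel membrane potential dye signal; 0% = forskolin plus galanin with DMSO and 100% = forskolin alone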
Target sequence (O60755 1-299 limits assumed): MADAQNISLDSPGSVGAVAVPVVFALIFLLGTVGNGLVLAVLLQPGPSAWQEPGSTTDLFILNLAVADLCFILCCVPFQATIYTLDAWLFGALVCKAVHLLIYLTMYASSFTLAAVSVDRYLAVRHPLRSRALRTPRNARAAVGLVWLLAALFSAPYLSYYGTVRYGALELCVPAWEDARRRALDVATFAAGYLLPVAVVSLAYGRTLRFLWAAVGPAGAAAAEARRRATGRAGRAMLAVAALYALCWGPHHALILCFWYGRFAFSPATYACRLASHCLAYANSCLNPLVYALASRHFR
Env fusion inh = inhibitors of HIV-1 Env-driven cell-cell fusion, primary screen, HeLa-JRFL effector, CEM21 target cells, luciferase; inhibition, % at 12.3 µM; actives 1.1% (n = 360,000); AID 651610, 2012;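 active = mean replicate inhibition score of at least 50 and every replicate individually at or above 50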;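 note: 0% = plate neutral controls and 100% = maraviroc near 300 nM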
NR2E3 ag conf = NR2E3 agonist confirmation in cells, cell-based, luminescence, CHO-S two-hybrid; shares compounds with NR2E3 ag-1; CHO-S mammalian two-hybrid NR2E3-NCOR, luciferase luminescence; inhibition, % at 3.98 µM; actives 51% (n = 2,300); AID 624378, 2012;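 active = average inhibition above a cutoff equal to the mean inhibition of all tested compounds plus one SD, cut at about 70% in these data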;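 note: 0% = DMSO in NR2E3 cells and 100% = DMSO in cells lacking NR2E3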
VP16 counter = GAL4-VP16 reporter modulators, confirmation, counter-screen for NR2E3 agonist project, cell-based, luminescence, CHO-S, high throughput | inhibition, % at 3.98 µM | actives 29% (n = 2,300) | CHO-S GAL4-VP16 luciferase reporter | shares compounds with NR2E3 ag-1 | AID 624379, 2012;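 active = mean inhibition above a cutoff equal to the average over all tested compounds plus one standard deviation, cut at about 70% in these data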;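 note: luciferase from a UAS reporter driven by GAL4-VP16 transactivation; 0% = DMSO with VP16-transfected cells and 100% = DMSO with cells lacking VP16; higher means less reporter light so more repression of VP16 activity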
* = called active by the depositor; i = inactive; ? = inconclusive; / = not tested or not shown; [ ] = dose if it differs, or a comment. Shown are actives, neighbours in structure and some others; about 2.2% of the full set was active somewhere.

SMILES	V-ATPase pH	NR2E3 ag-1	GAA850 FXN act	NR2E3 ag-2	GalR3 antag	Env fusion inh	NR2E3 ag conf	VP16 counter
Cc1ccc(C)c(S(=O)(=O)Nc2cc3c4c(c2)CCC(=O)N4CCC3)c1	8	57	5	0	-2	4	28	-21
c1ccc(-c2nc(N3CCOCC3)c3ccccc3n2)nc1	0	-18	-2	0	4	?	/	/
Cc1cc(CSc2nc(C)cc(=O)[nH]2)c2ncccc2c1	2	86*	2	-3	-6	-7	94*	72*
CC(C)C(=O)Nc1ccc2c(c1)C(=O)N(C)[C@@H]1CC[C@H](CC(=O)N[C@H](C)c3ccccc3)O[C@@H]1CO2	/	/	/	/	/	-12[16.7 µM]	/	/
CCN(CC(=O)Nc1cccc(OC)c1)c1ncnc2sc(C)c(C)c12	-3	71*	-2	-1	-7	58*	88*	71*
COc1ccc(NC(=O)N(C)C[C@@H]2OCCCC[C@@H](C)Oc3ccc(NC(=O)c4ccccc4)cc3C(=O)N([C@H](C)CO)C[C@H]2C)cc1	/	/	/	/	/	-33[16.7 µM]	/	/
CC1CCCN(c2sc(S(C)(=O)=O)nc2S(=O)(=O)c2ccc(Cl)cc2)C1 (stereo not given)	0	24	0	-2	-6	-5	/	/
COc1ccc(-c2cc(C)no2)cc1S(=O)(=O)N1CCN(c2cccc(C)c2)C(C)C1 (stereo not given)	0	-21	-5	-4	1	35	/	/
Nc1nonc1C(=O)NCCNCc1cc(Br)ccc1OCc1ccccc1F	2	51	-3	3	-2	78*	60	50
C[C@@H]1CN([C@@H](C)CO)C(=O)c2cccc(NC(=O)C3CC3)c2O[C@H]1CN(C)Cc1ccc(C(F)(F)F)cc1	/	/	/	/	/	6[16.7 µM]	/	/
O=C(NCCCSc1ccccc1)c1cc(Br)ccc1O	4	87*	1	/	-4	11	99*	90*
Cc1ccc(NC(=S)/C(C#N)=C2/Nc3ccccc3S2)cc1	4	93*	-2	/	-5	12	99*	54
CC(C)COC(=O)NCCOC(=O)Nc1cccc(Cl)c1	-2	73*	0	0	-4	-21	89*	72*
C[C@H](CO)N1C[C@H](C)[C@@H](CN(C)Cc2ccc3c(c2)OCO3)OCCCC[C@H](C)Oc2ccc(NC(=O)NC3CCCCC3)cc2C1=O	/	/	/	/	/	-17[16.7 µM]	/	/
CN(C)C(=O)c1ccc(-c2cccc(-c3nc(C(=O)N(C)C)cc4c3[C@@H](CCO)N([S@](=O)C(C)(C)C)C4)c2)cc1	/	/	/	/	/	-17[16.7 µM]	/	/
CCc1cccc2sc(N3CCN(C(=O)c4ccc([N+](=O)[O-])o4)CC3)nc12	0	90*	-1	-2	/	/	76*	13
C[C@H]1CN([C@@H](C)CO)C(=O)c2cccc(NC(=O)Nc3ccc(F)cc3)c2O[C@H]1CN(C)S(C)(=O)=O	/	/	/	/	/	6[16.7 µM]	/	/
COc1ccc(NC(=O)N(C)C[C@H]2Oc3ccc(NC(=O)Cc4ccccc4)cc3CC(=O)N([C@@H](C)CO)C[C@@H]2C)cc1	/	/	/	/	/	1[16.7 µM]	/	/
Cc1ccc([C@H]2C(C(=O)O)=C[C@@H](C(C)(C)C)N2S(=O)(=O)c2ccc(C)cc2)cc1	4	-30	-1	/	-6	-20	/	/
CC(=O)N(C)C[C@H]1Oc2cc(C#CC(C)(C)O)ccc2S(=O)(=O)N([C@@H](C)CO)C[C@H]1C	/	/	/	/	/	-13[16.7 µM]	/	/
Cn1nnnc1Sc1ncnc2scc(-c3ccccc3Cl)c12	-1	66	-2	1	-7	39	34	52
O=C(CCl)Nc1c(C(=O)Nc2ccc3c(c2)OCCO3)oc2ccccc12	4	51	-6	2	-2	-72	-101	-8
CC(Oc1cccc2cccnc12)C(=O)N/N=C/c1ccccc1 (stereo not given)	1	-16	1	7	-5	-5	/	/
O=C(NCc1ccccc1Cl)c1cc(C(=O)C2CC2)c[nH]1	3	51	1	1	1	22	41	27
C[C@H](CO)N1C[C@H](C)[C@@H](CN(C)S(=O)(=O)c2cn(C)cn2)OCCCC[C@H](C)Oc2ccc(NC(=O)Nc3ccccc3)cc2C1=O	/	/	/	/	/	-11[16.7 µM]	/	/
SMILES	V-ATPase pH	NR2E3 ag-1	GAA850 FXN act	NR2E3 ag-2	GalR3 antag	Env fusion inh	NR2E3 ag conf	VP16 counter
C[C@@H]1CCCCO[C@@H](CN(C)S(=O)(=O)c2ccc(Cl)cc2)[C@H](C)CN([C@H](C)CO)C(=O)c2cc(NC(=O)Nc3ccccc3)ccc2O1	/	/	/	/	/	28[16.7 µM]	/	/
Cc1ccc(S(=O)(=O)Nc2nc3ccccc3nc2N2CCOCC2)cc1	-1	0	0	/	1	-8	/	/
C[C@H](CO)N1C[C@H](C)[C@H](CN(C)C(=O)Nc2ccc3c(c2)OCO3)Oc2ncc(-c3cncnc3)cc2C1=O	/	/	/	/	/	-17[16.7 µM]	/	/
C[C@H]1CN([C@@H](C)CO)C(=O)c2cccc(NS(=O)(=O)c3cn(C)cn3)c2O[C@@H]1CN(C)S(=O)(=O)c1ccc(Cl)cc1	/	/	/	/	/	-18[16.7 µM]	/	/
O=C(Nc1ccccc1F)N[C@@H]1CC[C@@H](CCNC(=O)C2CCC2)O[C@@H]1CO	/	/	/	/	/	16[16.7 µM]	/	/
CNC[C@@H]1Oc2ccc(NC(=O)Nc3ccc4c(c3)OCO4)cc2CC(=O)N([C@H](C)CO)C[C@H]1C	/	/	/	/	/	-1[16.7 µM]	/	/
CCN(CC)S(=O)(=O)c1ccc(S(=O)(=O)Nc2c(C)nn(C)c2C)cc1	-3	53	-1	1	-5	/	43	53
COc1ccc(C(=O)C2CCCN(S(=O)(=O)c3ccc(C(C)=O)cc3)C2)c(C)c1 (stereo not given)	1	83*	0	-2	-1	8	67	63
Nc1nc2cc(Cl)ccc2cc1C(=O)NCCCc1ccccc1	/	82*	/	/	/	/	87*	78*
C[C@@H]1CCCCO[C@@H](CN(C)S(C)(=O)=O)[C@@H](C)CN([C@@H](C)CO)C(=O)c2cc(NS(=O)(=O)c3ccc(F)cc3)ccc2O1	/	/	/	/	/	19[16.7 µM]	/	/
CCCNC(=O)N1C[C@@H](O)COC[C@@H]2O[C@H](CC(=O)NCc3ccc(Cl)c(Cl)c3)CC[C@H]21	/	/	/	/	/	6[16.7 µM]	/	/
CN(C(=O)CSc1nc(O)cc(=O)n1C1CCCC1)c1ccccc1	-2	23	-1	1	12	12	/	/
